Active and inactive are the calls of the source.
Assays:
Type in all cases: functional, cell-based
Hippocampal neurone [1] = experiment: Anti-neuronal activity against hippocampal neuron in Wistar rat assessed as H89 blocked CREB phosphorylation at Serine 133 by western blot analysis
Hippocampal neurone [2] = experiment: Anti-neuronal activity against hippocampal neuron in Wistar rat assessed as blocked transcriptional activation of promoters VI by qPCR assay analysis
How it was run: (§1)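 Rat hippocampal cultures (15 DIV) were pretreated for 1 h with 10 µM SB203580 (p38 inhibitor), then given 20 µM NMDA for 5 min. Bdnf transcripts were measured by RT-qPCR 30 min after NMDA, using 0.5 µM primers and Gapdh, GusB and Pgk1 as reference genes. Samples were compared with non-stimulated controls; n = independent cultures.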

Hippocampal neurone [3] = experiment: Anti-neuronal activity against hippocampal neuron in Wistar rat assessed as blocked transcriptional activation of promoters II by qPCR assay analysis; how it was run: as §1
Hippocampal neurone [4] = experiment: Anti-neuronal activity against hippocampal neuron in Wistar rat assessed as higher levels of H3K27Me3 at promoter II by qPCR assay analysis
How it was run: (§2)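 E18 Wistar rat hippocampal neurons were cultured 15 DIV and stimulated with 20 µM NMDA for 5 min, then the medium was replaced. Cells were crosslinked with 1% formaldehyde for 10 min at 37 °C and chromatin sonicated to 400–700 bp. 100 µg protein per overnight immunoprecipitation at 4 °C, with rabbit IgG as negative control. Promoter DNA was quantified by qPCR against unstimulated controls; n = independent cultures.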

Hippocampal neurone [5] = experiment: Anti-neuronal activity against hippocampal neuron in Wistar rat assessed as H3K27Ac promoters I by qPCR assay analysis; how it was run: as §2
Hippocampal neurone [6] = experiment: Anti-neuronal activity against hippocampal neuron in Wistar rat assessed as blocked H3K27Me3 demethylation at promoters VI by qPCR assay analysis; how it was run: as §2
Hippocampal neurone [7] = experiment: Anti-neuronal activity against hippocampal neuron in Wistar rat assessed as blocked recruitment of CBP by qPCR assay analysis; how it was run: as §2
Hippocampal neurone [8] = experiment: Anti-neuronal activity against hippocampal neuron in Wistar rat assessed as active CREB was found at the BDNF promoters by qPCR assay analysis; how it was run: as §2
Hippocampal neurone [9] = experiment: Anti-neuronal activity against hippocampal neuron in Wistar rat assessed as H3K27Ac promoters VI by qPCR assay analysis; how it was run: as §2
Hippocampal neurone [10] = experiment: Anti-neuronal activity against hippocampal neuron in Wistar rat assessed as impaired recruitment of JMJD3 by qPCR assay analysis; how it was run: as §2
Hippocampal neurone [11] = experiment: Anti-neuronal activity against hippocampal neuron in Wistar rat assessed as blocked H3K27Me3 demethylation at promoters IV by qPCR assay analysis; how it was run: as §2

Measured: Activity

O=S(=O)(NCCNC/C=C/c1ccc(Br)cc1)c1cccc2cnccc12
active: Hippocampal neurone [1]

O=C(Nc1ccc(Cl)cc1)c1cc2ccccc2cc1O
active: Hippocampal neurone [2] | Hippocampal neurone [3] | Hippocampal neurone [4] | Hippocampal neurone [5] | Hippocampal neurone [6] | Hippocampal neurone [7] | Hippocampal neurone [8] | Hippocampal neurone [9] | Hippocampal neurone [10] | Hippocampal neurone [11]

Reference: ChEMBL document CHEMBL5712889, “Neuronal activity controls Bdnf expression via Polycomb de-repression and CREB/CBP/JMJD3 activation in mature neurons” (Nat Commun, 2016)
